Only some compounds are listed: those with a hit (about 3.5% of all), similar ones and a draw of the others.
MrgX1 ag: agonists of human MrgX1 receptor, primary screen, HEK293 cells, Fluo-4 calcium flux | Fluo-4 calcium fluorescence, agonist mode; active compounds read high | B-score at 10 µM | AID 588627, 2011 | actives 0.44% (n = 310,000);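 active means calcium response B-score plate-corrected fluorescence ratio at least 3 library SD, with starting fluorescence B-score inside 5 SD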
Target sequence (Q96LB2 whole entry, looked up): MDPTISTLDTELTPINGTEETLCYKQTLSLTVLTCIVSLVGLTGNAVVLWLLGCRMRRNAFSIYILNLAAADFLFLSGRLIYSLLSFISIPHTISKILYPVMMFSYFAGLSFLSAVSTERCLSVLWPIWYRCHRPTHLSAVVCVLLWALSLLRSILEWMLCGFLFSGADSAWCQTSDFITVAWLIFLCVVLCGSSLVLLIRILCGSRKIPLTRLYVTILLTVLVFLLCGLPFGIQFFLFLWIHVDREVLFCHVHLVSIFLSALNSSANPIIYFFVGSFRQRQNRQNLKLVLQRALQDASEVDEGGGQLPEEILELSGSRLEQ
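Material: MrgX1-expressing HEK293 cells; input: 15,000 cells per well; doses: test compound given as first of three sequential additions; schedule: overnight plating before 1 h dye loading; technique: Fluo-4 NW calcium-flux fluorescence, kinetic read; evaluation: baseline-normalised fluorescence change ratio, B-scored; control set: plate-wise positive and negative controls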
MrgX1 PAM: positive allosteric modulators of MrgX1, primary screen, HEK293 cells, Fluo-4 calcium flux | B-score at 10 µM | FDSS; active compounds read high | actives 0.63% (n = 310,000) | Mas-related G-protein coupled receptor member X1 (Homo sapiens), Q96LB2;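 active means plate-corrected calcium response at least 3 library SD above typical, normal starting fluorescence, not activating the receptor alone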;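 further: compound read alongside a low EC10 to EC30 dose of BAM8-22 agonist; peak minus trough fluorescence over baseline measured at the second addition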
RGS4 block: RGS4 inhibitors, primary screen, cell-based, HEK293 M3R inducible RGS4, calcium flux | Fluo-4 calcium flux; active compounds read high; triggered by carbachol at its EC20 | Regulator of G-protein signaling 4 (Homo sapiens), P49798 | B-score at 10 µM | AID 463165, 2010 | actives 0.45% (n = 310,000);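 active means B-score, a plate-corrected calcium signal, over three deviations above library mean, with baseline fluorescence within five deviations of library mean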;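 further: RGS4 expression induced by doxycycline in cells with stable M3 receptor; B-score is computed from the integrated fluorescence ratio over baseline after carbachol; higher B-score means a larger calcium signal and so more RGS4 inhibition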
Target sequence (P49798 whole entry, looked up): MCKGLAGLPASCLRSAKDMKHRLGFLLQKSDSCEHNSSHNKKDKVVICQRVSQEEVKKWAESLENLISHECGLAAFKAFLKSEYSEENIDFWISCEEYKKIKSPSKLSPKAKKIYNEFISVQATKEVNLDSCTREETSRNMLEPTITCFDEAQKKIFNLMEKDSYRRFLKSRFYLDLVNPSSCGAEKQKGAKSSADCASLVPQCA
RGS4 pot: RGS4 potentiators or activators, primary screen, cell-based, HEK293 M3R inducible RGS4, calcium flux; carbachol calcium flux Fluo4; active compounds read low; B-score at 10 µM; actives 0.92% (n = 310,000); AID 463111, 2010;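 active means B-score of the integrated calcium signal more than 4 SD below the library mean, with starting fluorescence not abnormally high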;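 further: negative B-score means reduced calcium response which marks RGS4 activation or potentiation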
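Also added: carbachol at ECmax as muscarinic agonist stimulus; Assay system: HEK293 cells with stable M3R and inducible RGS4; Timing: overnight RGS4 induction, 30 min dye load 37 °C, 20 min compound RT; Measured by: Fluo4-AM (2 µM) calcium-flux fluorescence, kinetic read.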
MrgX1 antagonist: antagonists of human MrgX1 receptor, primary screen, HEK293 cells, Fluo-4 calcium flux | Mas-related G-protein coupled receptor member X1 (Homo sapiens), Q96LB2 | BAM8-22 antagonism; active compounds read low | B-score at 10 µM | actives 1.3% (n = 310,000) | AID 588676, 2011;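 active means calcium-response B-score plate-corrected more than 3 library SD below zero, starting fluorescence within 5 deviations, no agonist response on first addition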;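 further: peak minus trough fluorescence over baseline after final BAM8-22 challenge near maximal dose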
RGS4 act valid: reduced carbachol calcium response, RGS4-induced M3R cells, confirmation, RGS4 activator project, cell-based, HEK293 M3R/RGS4 inducible, calcium flux, duplicate | AID 602282, 2012 | inhibition, % at 10 µM | actives 89% (n = 1,100) | shares compounds with RGS4 pot | carbachol calcium flux Fluo4;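 active means inhibition above 3 SD of the buffer control wells, cut at about 41% in these data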;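 further: signal is the integrated peak-minus-minimum Fluo4 fluorescence over baseline ratio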
RGS4 act ctr: RGS4 activator counter-screen hit in non-induced cells | actives 82% (n = 1,100) | HEK293 M3R non-induced RGS4, Fluo4 calcium flux; after carbachol challenge at its EC90 | inhibition, % at 10 µM | AID 602283 | shares compounds with RGS4 pot;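 active means inhibition exceeding 3 SD of buffer-only control wells, cut at about 26% in these data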;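 further: percent drop in integrated peak-minus-baseline over baseline Fluo4 ratio after carbachol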
The depositor's hits bear a star; i = inactive; x = no result given.

SMILES	MrgX1 ag	MrgX1 PAM	RGS4 block	RGS4 pot	MrgX1 antagonist	RGS4 act valid	RGS4 act ctr
COc1ccc(C(=O)C2CCCN(Cc3cccc4c3OCO4)C2)cc1OC (centres undefined)	i	i	i	i	i	x	x
N#Cc1ccccc1NC(=O)c1ccc2c(Cl)c3c(nc2c1)CCCC3	i	i	i	-8.1*	i	72*	47*
COCCOC(=O)c1c(C)oc2ccc(OC(=O)c3ccc4c(c3)OCO4)cc12	i	i	i	-8.4*	i	90*	59*
CCCN1CCN(CCCNC(=O)c2ccc3c(Cl)c4c(nc3c2)CCCC4)CC1	i	i	i	-8.1*	i	94*	62*
O=C(Nc1nnc(-c2ccc3c(c2)CCCC3)o1)c1ccccc1Cl	i	i	i	i	i	x	x
CC(=O)NC(=O)c1cnn(-c2ccccc2)c1N	i	i	i	-8.8*	i	0	0
Cc1cc(NCc2ccccn2)n2ncc(-c3ccccc3)c2n1	i	i	i	-7.8*	i	90*	43*
O=C(c1ccco1)N1CCN(c2nc(C3CC3)nc3sc4c(c23)CCCC4)CC1	i	i	i	-8.5*	i	87*	45*
C/C(=C\C(=O)c1ccc(Cl)cc1)Nc1ccc(Br)cc1	i	i	i	i	i	x	x
CCCCn1c(N)c(N(CCC(C)C)C(=O)CC2CCCC2)c(=O)[nH]c1=O	i	i	i	i	i	x	x
COc1ccc(C(=O)Nc2cc(OC)c(Cl)cc2Cl)cc1	i	i	i	i	i	x	x
CC(=O)Cn1ncc(Br)c(Br)c1=O	x	x	i	i	x	x	x
COc1ccc(CCC(C)N2CCC(Oc3ccc(C(=O)N4CCCC4)cc3)CC2)cc1 (centres undefined)	i	i	i	-7.6*	i	84*	44*
COCCOC(=O)c1c(C)oc2ccc(OC(=O)c3c(OC)cccc3OC)cc12	i	i	i	-7.7*	i	93*	57*
CC(C)Sc1nc2ccccc2[nH]1	i	i	i	i	i	x	x
OC(C#CCN1CCCC1)(c1ccccc1)c1ccccc1	i	i	i	-7.6*	i	94*	91*
CN(Cc1ccc(F)cc1)C(=O)c1cccc(S(=O)(=O)N2CCN(c3ccc(F)cc3)CC2)c1	i	i	i	-7.6*	i	40*	84*
CN1CCN(C2=Cc3ccccc3Sc3cc(F)c(F)cc32)CC1	i	i	i	i	i	x	x
COc1ccc(NC(=O)c2nc[nH]c2C(=O)NCCCCCNC(=O)OC(C)(C)C)cc1	i	i	x	x	i	x	x
CCOC(=O)c1cc2c(ccn2C)n1Cc1cc(C)ccc1C	i	i	i	-8*	i	85*	30*
COc1cc(/C=N/NC(=O)CSc2nc3ccccc3n2C)cc(OC)c1OC	i	i	i	i	i	x	x
COc1ccc2nc3sc(C(=O)NCCCN4CCc5ccccc5C4)cc3cc2c1	i	i	i	-8.2*	i	74*	84*
CCOC(=O)C1=C(CC)Nc2ccccc2N=C1NC(=O)c1oc2ccccc2c1C	i	i	i	-12*	i	84*	52*
CCOc1ccc(S(=O)(=O)N(CC(=O)NC2CCCCC2C)Cc2ccco2)cc1 (centres undefined)	i	i	i	-8.2*	i	0	0
Cc1c(CC(=O)N2CCC(C(N)=O)CC2)c(=O)oc2cc3c(cc12)CCC1(CCCCC1)O3	i	i	i	-8.9*	i	92*	78*
SMILES	MrgX1 ag	MrgX1 PAM	RGS4 block	RGS4 pot	MrgX1 antagonist	RGS4 act valid	RGS4 act ctr
O=c1c2ccccc2nc(/C=C/c2cccnc2)n1CCc1ccccc1	i	i	i	-9.7*	i	56*	0
CC(C)(CC(=O)O)CC(=O)Nc1cc(C(F)(F)F)cc(C(F)(F)F)c1	i	i	i	i	i	x	x
O=C(COc1ccccc1)Nc1ccccc1N1CCN(c2ccc(F)cc2)CC1	i	i	i	-9.1*	i	61*	0
CC(C)(C)c1ccc(OCCC(=O)NCCc2ccc(S(N)(=O)=O)cc2)cc1	i	i	i	i	i	x	x
Cc1ccc(S(=O)(=O)N(C)/N=C2/C(=O)N(CC(=O)O)c3ccccc32)cc1	i	i	i	i	i	x	x
Cc1ccc(C(=O)Nc2ccc(C(=O)O)cc2)cc1S(=O)(=O)NCc1ccccc1	i	i	i	i	i	x	x
Cc1ccccc1-c1nn2c(-c3ccccc3)nnc2s1	i	i	i	-7.7*	i	0	0
COc1ccc(CN(C)C(=O)c2cc(-c3ccc(OC)c(OC)c3)nc3ccccc23)c(OC)c1	i	i	i	-9*	i	69*	84*
O=[N+]([O-])c1cc2oc3c(c2c(C=NCc2ccccc2)c1O)CCCC3	i	i	i	i	i	x	x
CCOc1ccc2nc(NC(=O)C3(C)CC3(Br)Br)sc2c1 (centres undefined)	i	i	i	-8.1*	i	68*	84*
Cc1ccc2cc(CN(C(=O)c3ccco3)c3cccc(C)c3C)c(=O)[nH]c2c1	i	i	i	i	i	x	x
O=C(Nc1ccc(N2C(=O)C3C4C=CC(C4)C3C2=O)cc1)Nc1cccnc1 (centres undefined)	i	i	i	i	i	x	x
CCOc1cc(/C=C2\C(=N)N3N=C(N4CCCCC4)SC3=NC2=O)ccc1OC(=O)c1ccco1	i	i	i	i	i	x	x
O=C(NCC1CCCO1)/C(=C/c1ccccc1)NC(=O)c1ccccc1 (centres undefined)	i	i	i	i	i	x	x
O=C(c1cccs1)N1CCCC(c2nc3c(nnn3Cc3c(Cl)cccc3Cl)c(=O)[nH]2)C1 (centres undefined)	i	i	i	-8.3*	i	52*	84*
O=C(COc1ccc(Br)cc1)N(Cc1ccccc1)c1ccccn1	i	i	i	i	i	x	x
COc1cc(C)c(C(C)C)cc1S(=O)(=O)N1CCOCC1	i	i	i	-8.8*	i	0	0
